One may read the IC50 as the concentration that gives 50% inhibition. One may read the ED50 as the dose that gives a 50% effect, or the effect in half of the subjects. Read a high ED50 as weaker potency.

In one test the test system is Plasmodium falciparum. Put plainly: In vitro antimalarial activity against chloroquine-sensitive Plasmodium falciparum HB3. The class given is functional, organism-based. Put shortly:
(§1)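 P. falciparum kept in human erythrocytes in RPMI 1640 with 25 mM HEPES, 32 mM NaHCO3, 10% human serum, under 3% O2/4% CO2/93% N2. 48-h assay at 2% parasitemia, 0.5% hematocrit; DMSO stocks diluted in medium; triplicates. [3H]hypoxanthine (0.5 μCi) added at 24 h, harvested 24 h later; IC50 by probit interpolation of log dose-response.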
Turning to `C[C@H]1[C@@H](CCO)O[C@@H]2OC3(C)CC[C@H]4[C@H](C)CC[C@@H]1[C@@]24OO3` (single isomer, unassigned), inhibition was half-maximal at 3.51 nM (IC50).

`C[C@H]1[C@@H](CCOCc2cccc(F)c2)O[C@@H]2OC3(C)CC[C@H]4[C@H](C)CC[C@@H]1[C@@]24OO3` (single isomer, unassigned) showed an IC50 of 0.32 nM.

Consider `C[C@H]1[C@@H](CCOCc2ccccc2C(F)(F)F)O[C@@H]2OC3(C)CC[C@H]4[C@H](C)CC[C@@H]1[C@@]24OO3` (single isomer, unassigned), for which it took 1.64 nM to reach half-maximal inhibition (IC50). This IC50 is about 5.1-fold higher than that of the molecule before.

As to `C[C@H]1[C@@H](CCOC(=O)c2ccccc2F)O[C@@H]2OC3(C)CC[C@H]4[C@H](C)CC[C@@H]1[C@@]24OO3` (single isomer, unassigned), the half-inhibitory concentration (IC50) is 0.53 nM.

For `C[C@H]1[C@@H](CCOC(=O)c2ccc(F)cc2)O[C@@H]2OC3(C)CC[C@H]4[C@H](C)CC[C@@H]1[C@@]24OO3` (single isomer, unassigned), it took 0.69 nM to reach half-maximal inhibition (IC50).

Take `C[C@H]1[C@@H](CCOC(=O)c2ccc(C(F)(F)F)cc2)O[C@@H]2OC3(C)CC[C@H]4[C@H](C)CC[C@@H]1[C@@]24OO3` (single isomer, unassigned): the midpoint of inhibition, the IC50, lay at 0.59 nM. The IC50 values of the last two molecules are within 1.5-fold of each other.

As to `C[C@H]1[C@@H](CCOC(=O)c2cccc(F)c2)O[C@@H]2OC3(C)CC[C@H]4[C@H](C)CC[C@@H]1[C@@]24OO3` (single isomer, unassigned), the IC50 was determined as 0.35 nM. Against the preceding molecule, the IC50 is about 1.7-fold lower.

Turning to `C[C@H]1[C@@H](CCOC(=O)c2cccc(C(F)(F)F)c2)O[C@@H]2OC3(C)CC[C@H]4[C@H](C)CC[C@@H]1[C@@]24OO3` (single isomer, unassigned), inhibition was half-maximal at 0.64 nM (IC50).

`C[C@H]1[C@@H](CCOCc2ccc(C(F)(F)F)cc2)O[C@@H]2OC3(C)CC[C@H]4[C@H](C)CC[C@@H]1[C@@]24OO3` (single isomer, unassigned) yielded an IC50 of 4.24 nM.

In the case of `C[C@H]1[C@@H](CCOCc2ccc(F)cc2)O[C@@H]2OC3(C)CC[C@H]4[C@H](C)CC[C@@H]1[C@@]24OO3` (single isomer, unassigned), the IC50 was 0.73 nM. This IC50 is about 5.8-fold lower than that of the molecule before.

`C[C@@H]1CC[C@H]2[C@@H](C)C(=O)O[C@@H]3O[C@@]4(C)CC[C@@H]1[C@]32OO4` [ARTEMISININ] had a half-maximal inhibitory concentration (IC50) of 3.04 nM.

In the case of `C[C@H]1[C@@H](O)O[C@@H]2O[C@@]3(C)CC[C@H]4[C@H](C)CC[C@@H]1[C@@]24OO3` [ARTENIMOL], inhibition was half-maximal at 1.04 nM (IC50).

The subject of another test is Plasmodium falciparum. Put plainly: In vitro antimalarial activity against chloroquine-sensitive Plasmodium falciparum K1. Format: functional, organism-based. Put shortly: as §1
The molecule `C[C@H]1[C@@H](CCOCc2ccc(C(F)(F)F)cc2)O[C@@H]2OC3(C)CC[C@H]4[C@H](C)CC[C@@H]1[C@@]24OO3` (single isomer, unassigned) showed an IC50 of 3.75 nM.

The next test concerns Mus musculus. The test is described as follows: Compound was tested in vivo for antimalarial activity against Plasmodium berghei in the mice (Mus musculus) model. The class given is functional. Put shortly: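 Male random Swiss albino mice, 18-22 g, infected ip with 10^7 P. berghei NS-strain parasitized erythrocytes; ip dosing once daily for four consecutive days starting on infection day; vehicle methanol/PBS/DMSO (2:5:3). Parasitemia read the day after last dose; ED50 (50% suppression vs vehicle-only controls) taken from log dose vs parasitemia plot.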
As to `C[C@H]1[C@@H](CCO)O[C@@H]2OC3(C)CC[C@H]4[C@H](C)CC[C@@H]1[C@@]24OO3` (single isomer, unassigned), the 50% effect level (ED50) was put at a dose of 7.81 mg/kg.

As for `C[C@H]1[C@@H](CCOC(=O)c2cccc(F)c2)O[C@@H]2OC3(C)CC[C@H]4[C@H](C)CC[C@@H]1[C@@]24OO3` (single isomer, unassigned), the ED50 was determined as 6.99 mg/kg.

In turn, `CO[C@H]1O[C@@H]2O[C@@]3(C)CC[C@H]4[C@H](C)CC[C@@H]([C@H]1C)[C@@]24OO3` [ARTEMETHER] gave an ED50 of 3.15 mg/kg. This ED50 is about 2.2-fold lower than that of the molecule before.

In the case of `C[C@H]1[C@@H](O)O[C@@H]2O[C@@]3(C)CC[C@H]4[C@H](C)CC[C@@H]1[C@@]24OO3` [ARTENIMOL], the 50% effect level (ED50) was put at a dose of 1.15 mg/kg.

The next test has as its system Plasmodium falciparum. Put plainly: In vitro antimalarial activity against chloroquine-resistant Plasmodium falciparum K1.
In turn, `C[C@H]1[C@@H](CCO)O[C@@H]2OC3(C)CC[C@H]4[C@H](C)CC[C@@H]1[C@@]24OO3` (single isomer, unassigned) had an IC50 of 6.67 nM.

For `C[C@H]1[C@@H](CCOCc2cccc(F)c2)O[C@@H]2OC3(C)CC[C@H]4[C@H](C)CC[C@@H]1[C@@]24OO3` (single isomer, unassigned), the IC50 is 6.43 nM.

`C[C@H]1[C@@H](CCOCc2ccccc2C(F)(F)F)O[C@@H]2OC3(C)CC[C@H]4[C@H](C)CC[C@@H]1[C@@]24OO3` (single isomer, unassigned) registered an IC50 of 3.6 nM. Against the preceding molecule, the IC50 is about 1.8-fold lower.

As to `C[C@H]1[C@@H](CCOC(=O)c2ccccc2F)O[C@@H]2OC3(C)CC[C@H]4[C@H](C)CC[C@@H]1[C@@]24OO3` (single isomer, unassigned), the IC50 is 1.12 nM.

`C[C@H]1[C@@H](CCOC(=O)c2ccc(F)cc2)O[C@@H]2OC3(C)CC[C@H]4[C@H](C)CC[C@@H]1[C@@]24OO3` (single isomer, unassigned) displayed an IC50 of 1.92 nM.

Molecule `C[C@H]1[C@@H](CCOC(=O)c2ccc(C(F)(F)F)cc2)O[C@@H]2OC3(C)CC[C@H]4[C@H](C)CC[C@@H]1[C@@]24OO3` (single isomer, unassigned) displayed an IC50 of 14.2 nM.

The molecule `C[C@H]1[C@@H](CCOC(=O)c2cccc(F)c2)O[C@@H]2OC3(C)CC[C@H]4[C@H](C)CC[C@@H]1[C@@]24OO3` (single isomer, unassigned) returned an IC50 of 3.78 nM.

`C[C@H]1[C@@H](CCOC(=O)c2cccc(C(F)(F)F)c2)O[C@@H]2OC3(C)CC[C@H]4[C@H](C)CC[C@@H]1[C@@]24OO3` (single isomer, unassigned) yielded an IC50 of 4.7 nM.

Regarding `C[C@H]1[C@@H](CCOCc2ccc(F)cc2)O[C@@H]2OC3(C)CC[C@H]4[C@H](C)CC[C@@H]1[C@@]24OO3` (single isomer, unassigned), the IC50 stood at 6.08 nM.

The molecule `C[C@@H]1CC[C@H]2[C@@H](C)C(=O)O[C@@H]3O[C@@]4(C)CC[C@@H]1[C@]32OO4` [ARTEMISININ] showed an IC50 of 3.6 nM.

In turn, `C[C@H]1[C@@H](O)O[C@@H]2O[C@@]3(C)CC[C@H]4[C@H](C)CC[C@@H]1[C@@]24OO3` [ARTENIMOL] had an IC50 of 2.2 nM.

The record behind these values is ChEMBL document CHEMBL1132557, “Novel, potent, semisynthetic antimalarial carba analogues of the first-generation 1,2,4-trioxane artemether” (J Med Chem, 1999).
